In brackets after ≈: the same amount, converted by molar mass. Activity calls are given as the source filed them. No cut-off for these calls is given here.
Tests used:
[1] = system: Streptococcus pneumoniae; test: Antibacterial activity against Streptococcus pneumoniae ATCC 49619 after 20 hrs by CLSI based-broth microdilution method; assay type: functional
How it was run: (§1)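 Streptococci tested in Brain Heart Infusion broth. Two-fold dilutions from 256 to 0.5 μg/mL, inoculum approx. 5 × 10^5 CFU/mL. Incubated 20 h at 37 °C. MIC is the lowest concentration without visible growth.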

[2] = system: Staphylococcus aureus; test: Antibacterial activity against Staphylococcus aureus ATCC 25923 after 20 hrs by CLSI based-broth microdilution method; assay type: functional
How it was run: (§2)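 Broth microdilution in cation-adjusted Mueller-Hinton broth. Two-fold serial dilutions from 256 μg/mL down to 0.5 μg/mL. Inoculum approx. 5 × 10^5 CFU/mL. Incubated 20 h at 37 °C. MIC taken as the lowest concentration with no observable growth.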

[3] = system: Staphylococcus aureus; test: Antibacterial activity against Staphylococcus aureus ATCC 29213 after 20 hrs by CLSI based-broth microdilution method; assay type: functional; how it was run: as §2
[4] = system: Enterococcus faecalis; test: Antibacterial activity against Enterococcus faecalis ATCC 19433 after 20 hrs by CLSI based-broth microdilution method; assay type: functional
How it was run: (§3)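 Broth microdilution MIC. Two-fold serial dilutions from 256 μg/mL down to 0.5 μg/mL. Inoculum approx. 5 × 10^5 CFU/mL. Read after 20 h at 37 °C. MIC is the lowest concentration with no observable growth.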

[5] = system: Staphylococcus epidermidis; test: Antibacterial activity against Staphylococcus epidermidis ATCC 12228 after 20 hrs by CLSI based-broth microdilution method; assay type: functional; how it was run: as §2
[6] = Antibacterial activity against Staphylococcus saprophyticus ATCC 15305 after 20 hrs by CLSI based-broth microdilution method; assay type: functional, Staphylococcus saprophyticus subsp. saprophyticus; how it was run: as §2
[7] = system: Streptococcus pyogenes; test: Antibacterial activity against Streptococcus pyogenes ATCC 19615 after 20 hrs by CLSI based-broth microdilution method; assay type: functional; how it was run: as §1
[8] = system: Streptococcus agalactiae; test: Antibacterial activity against Streptococcus agalactiae ATCC 12386 after 20 hrs by CLSI based-broth microdilution method; assay type: functional; how it was run: as §1
[9] = system: Clostridioides difficile; test: Antibacterial activity against Clostridium difficile ATCC 9689 assessed as reduction in bacterial toxin A production at sub-inhibitory concentration incubated for 48 hrs under anaerobic condition by ELISA; assay type: functional, organism-based; conditions: ATCC 9689 = DSM 1296
How it was run: (§4)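 Incubated anaerobically at 37 °C for 48 h. Supernatants cleared at 10,000 × g for 2 min. TcdA and TcdB quantified by commercial ELISA, normalized to drug-free control. Duplicate, with technical and biological repeats.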

[10] = system: Clostridioides difficile; test: Antibacterial activity against Clostridium difficile ATCC 9689 assessed as reduction in bacterial toxin B production at sub-inhibitory concentration incubated for 48 hrs under anaerobic condition by ELISA; assay type: functional, organism-based; conditions: ATCC 9689 = DSM 1296; how it was run: as §4
[11] = system: Clostridioides difficile; test: Antibacterial activity against Clostridium difficile ribotype 002 assessed as reduction in bacterial toxin A production at sub-inhibitory concentration incubated for 48 hrs under anaerobic condition by ELISA; assay type: functional, organism-based; how it was run: as §4
[12] = system: Clostridioides difficile; test: Antibacterial activity against Clostridium difficile ribotype 002 assessed as reduction in bacterial toxin B production at sub-inhibitory concentration incubated for 48 hrs under anaerobic condition by ELISA; assay type: functional, organism-based; how it was run: as §4
[13] = system: Clostridioides difficile; test: Antibacterial activity against Clostridium difficile ribotype 027 assessed as reduction in bacterial toxin A production at sub-inhibitory concentration incubated for 48 hrs under anaerobic condition by ELISA; assay type: functional, organism-based; how it was run: as §4
[14] = system: Clostridioides difficile; test: Antibacterial activity against Clostridium difficile ribotype 027 assessed as reduction in bacterial toxin B production at sub-inhibitory concentration incubated for 48 hrs under anaerobic condition by ELISA; assay type: functional, organism-based; how it was run: as §4
[15] = system: Bacillus subtilis; test: Antibacterial activity against Bacillus subtilis BS1048 after 20 hrs by CLSI based broth microdilution method; assay type: functional; how it was run: as §3
[16] = system: Bacillus subtilis; test: Inhibition of GFP-fused RNAP subunit beta' interaction with sigma factor A in Bacillus subtilis BS1048 assessed as nucleoid delocalization at half MIC incubated for 15 mins by confocal microscopy
How it was run: (§5)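 B. subtilis BS1048 (RpoC-GFP) grown from a single colony in LB at 37 °C to OD600 ~0.6. […] Cells mounted on 1.2% agarose under a coverslip and imaged by confocal microscopy with a 63×/1.3 oil objective for RNAP-GFP localization relative to the nucleoid.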

[17] = system: Bacillus subtilis; test: Inhibition of GFP-fused RNAP subunit beta' interaction with sigma factor A in Bacillus subtilis BS1048 assessed as alteration in transcriptional complex localization by measuring diffusion of fluorescent signal into cytosol at 1 to 2 times MIC incubated for 15 mins by confocal microscopy; assay type: subcellular; how it was run: as §5
[18] = system: Staphylococcus aureus; test: Inhibition of RNAP/sigma factor interaction in Staphylococcus aureus ATCC 29213 assessed as total DNA level at 1/4 to 1/8 times MIC by fluorimetric method
How it was run: (§6)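 S. aureus ATCC 29213 master culture started at OD600 0.1 at 37 °C with shaking at 175 rpm. At OD600 0.2 it was split and given compound or control at ¼ and ⅛ MIC, plus a drug-free culture. Cells harvested when the control reached OD600 0.6, with volumes normalized to OD600 0.6 equivalent. DNA and RNA measured by Qubit fluorometry, protein by BCA; triplicate.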

[19] = system: Staphylococcus aureus; test: Inhibition of RNAP/sigma factor interaction in Staphylococcus aureus ATCC 29213 assessed as reduction in total RNA level by fluorimetric method; how it was run: as §6
[20] = system: Staphylococcus aureus; test: Inhibition of RNAP/sigma factor interaction in Staphylococcus aureus ATCC 29213 assessed as reduction in total protein level at 1/4 to 1/8 times MIC by fluorimetric method
[21] = system: Staphylococcus aureus; test: Inhibition of RNA polymerase in Staphylococcus aureus ATCC 29213 assessed as total DNA level at 1/4 to 1/8 times MIC by fluorimetric method; how it was run: as §6
[22] = system: Staphylococcus aureus; test: Inhibition of RNA polymerase in Staphylococcus aureus ATCC 29213 assessed as reduction in total RNA level at 1/4 to 1/8 times MIC by fluorimetric method; how it was run: as §6
[23] = system: Staphylococcus aureus; test: Inhibition of RNA polymerase in Staphylococcus aureus ATCC 29213 assessed as reduction in total protein level at 1/4 to 1/8 times MIC by fluorimetric method
[24] = system: Clostridioides difficile; test: Antibacterial activity against Clostridium difficile ATCC 9689 after measured 48 hrs under anaerobic condition by CLSI based-broth microdilution method; assay type: functional; conditions: ATCC 9689 = DSM 1296
How it was run: (§7)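 Compounds dissolved in DMSO. Media pre-reduced 3 h in an anaerobic chamber. Colonies from overnight anaerobic GAM agar grown to early log phase in BHI plus 0.5% w/v yeast extract and 0.05% L-cysteine. Adjusted to 0.5 McFarland, diluted 100 μL into 15 mL. Mixed 1:1 with serially diluted agents. Incubated anaerobically at 37 °C, growth read at 48 h, triplicate.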

[25] = system: Clostridioides difficile; test: Antibacterial activity against Clostridium difficile ribotype 002 measured after 48 hrs under anaerobic condition by CLSI based-broth microdilution method; assay type: functional; how it was run: as §7
[26] = system: Clostridioides difficile; test: Antibacterial activity against Clostridium difficile ribotype 027 measured after 48 hrs under anaerobic condition by CLSI based-broth microdilution method; assay type: functional; how it was run: as §7

## O=C(O)c1ccc(Cl)cc1C(=O)c1ccc(Sc2ccc(Cl)c(Cl)c2)c([N+](=O)[O-])c1
[1]
  MIC: 8 µg/mL (≈ 16.6 µM)
[2]
  MIC: 8 µg/mL (≈ 16.6 µM)
[3]
  MIC: 8 µg/mL (≈ 16.6 µM)

## COc1ccccc1Cc1ccc(Sc2ccc(Cl)c(Cl)c2)c([N+](=O)[O-])c1
[1]
  MIC: > 256 µg/mL
[2]
  MIC: > 256 µg/mL
[3]
  MIC: > 256 µg/mL

## O=C(O)c1ccc(C(F)(F)F)cc1C(=O)c1ccc(Sc2ccc(Cl)c(Cl)c2)c([N+](=O)[O-])c1
[1]
  MIC: 2 µg/mL (≈ 3.87 µM)
[2]
  MIC: 4 µg/mL (≈ 7.75 µM)
[3]
  MIC: 4 µg/mL (≈ 7.75 µM)
[4]
  MIC: 8 µg/mL (≈ 15.5 µM)
[5]
  MIC: 0.5 µg/mL (≈ 0.968 µM)
[6]
  MIC: 1 µg/mL (≈ 1.94 µM)
[7]
  MIC: 4 µg/mL (≈ 7.75 µM)
[8]
  MIC: 4 µg/mL (≈ 7.75 µM)
[9]
  Activity: Dose-dependent effect
[10]
  Activity: Dose-dependent effect
[11]
  Activity: Dose-dependent effect
[12]
  Activity: Dose-dependent effect
[13]
  Activity: Dose-dependent effect
[14]
  Activity: Dose-dependent effect
[15]
  MIC: 2 µg/mL (≈ 3.87 µM)
[16]
  inhibition: Active
[17]
  inhibition: Active
[18]
  inhibition: inactive
[19]
  inhibition: Dose-dependent effect
[20]
  inhibition: Active

## CO[C@H]1/C=C/O[C@@]2(C)Oc3c(C)c(O)c4c(O)c(c(/C=N/N5CCN(C)CC5)c(O)c4c3C2=O)NC(=O)/C(C)=C\C=C\[C@H](C)[C@H](O)[C@@H](C)[C@@H](O)[C@@H](C)[C@H](OC(C)=O)[C@@H]1C
[21]
  inhibition: inactive
[22]
  inhibition: Active
[23]
  inhibition: inactive

## O=C(O)c1cc(Cl)ccc1Cc1ccc(Sc2ccc(Cl)c(Cl)c2)c([N+](=O)[O-])c1
[1]
  MIC: 4 µg/mL (≈ 8.53 µM)
[2]
  MIC: 8 µg/mL (≈ 17.1 µM)
[3]
  MIC: 8 µg/mL (≈ 17.1 µM)

## CN[C@H](CC(C)C)C(=O)N[C@H]1C(=O)N[C@@H](CC(N)=O)C(=O)N[C@H]2C(=O)N[C@H]3C(=O)N[C@H](C(=O)N[C@H](C(=O)O)c4cc(O)cc(O)c4-c4cc3ccc4O)[C@H](O)c3ccc(c(Cl)c3)Oc3cc2cc(c3O[C@@H]2O[C@H](CO)[C@@H](O)[C@H](O)[C@H]2O[C@H]2C[C@](C)(N)[C@H](O)[C@H](C)O2)Oc2ccc(cc2Cl)[C@H]1O [VANCOMYCIN]
[4]
  MIC: 1 µg/mL (≈ 0.69 µM)
[5]
  MIC: 0.5 µg/mL (≈ 0.345 µM)
[6]
  MIC: 0.25 µg/mL (≈ 0.173 µM)
[7]
  MIC: 1 µg/mL (≈ 0.69 µM)
[8]
  MIC: 2 µg/mL (≈ 1.38 µM)
[24]
  MIC: 4 µg/mL (≈ 2.76 µM)
[25]
  MIC: 2 µg/mL (≈ 1.38 µM)
[26]
  MIC: 2 µg/mL (≈ 1.38 µM)
[9]
  Activity: inactive
[10]
  Activity: inactive
[11]
  Activity: inactive
[12]
  Activity: inactive
[13]
  Activity: inactive
[14]
  Activity: inactive

## O=C(O)c1cc(C(F)(F)F)ccc1Cc1ccc(Sc2ccc(Cl)c(Cl)c2)c([N+](=O)[O-])c1
[1]
  MIC: 2 µg/mL (≈ 3.98 µM)
[3]
  MIC: 8 µg/mL (≈ 15.9 µM)

## O=C(O)c1ccccc1C(=O)c1ccc(Sc2ccc(Cl)c(Cl)c2)c([N+](=O)[O-])c1
[1]
  MIC: 8 µg/mL (≈ 17.8 µM)
[2]
  MIC: 16 µg/mL (≈ 35.7 µM)
[3]
  MIC: 16 µg/mL (≈ 35.7 µM)

## COc1ccccc1C(=O)c1ccc(Sc2ccc(Cl)c(Cl)c2)c([N+](=O)[O-])c1
[1]
  MIC: > 256 µg/mL
[2]
  MIC: > 256 µg/mL
[3]
  MIC: > 256 µg/mL

## O=C(O)c1cccc(C(=O)c2ccc(Sc3ccc(Cl)c(Cl)c3)c([N+](=O)[O-])c2)c1
[1]
  MIC: > 256 µg/mL
[2]
  MIC: > 256 µg/mL
[3]
  MIC: 32 µg/mL (≈ 71.4 µM)

## O=C(O)c1ccc(F)cc1Cc1ccc(Sc2ccc(Cl)c(Cl)c2)c([N+](=O)[O-])c1
[1]
  MIC: 4 µg/mL (≈ 8.84 µM)
[2]
  MIC: 8 µg/mL (≈ 17.7 µM)
[3]
  MIC: 8 µg/mL (≈ 17.7 µM)
